In ChEMBL document CHEMBL3044910, “Antifeedant activity of some pentacyclic triterpene acids and their fatty acid ester analogues” (2003):
Activity calls are given as the source filed them. No cut-off for these calls is given here.

Key:
Type in all cases: functional
Spodoptera litura [1] = assay: Antifeedant activity against fourth-instar larval stage of Spodoptera litura reared on castor leaves assessed as decrease in food consumption at 100 ug/cm2 after 48 hr by no-choice leaf disk assay relative to untreated control
Method in brief: (§1)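 Larvae reared on fresh castor leaves at 27 ± 1 °C, 65 ± 5% RH, 14:10 light:dark; freshly molted fourth instars used. Treated leaf disks placed with larvae in Petri dishes; leaf area consumed in treated and control disks measured by planimeter. Percent protection corrected for control by Singh and Panth formula; mean with standard deviation reported.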

Spodoptera litura [2] = assay: Antifeedant activity against fourth-instar larval stage of Spodoptera litura reared on castor leaves assessed as decrease in food consumption at 150 ug/cm2 after 48 hr by no-choice leaf disk assay relative to untreated control; method in brief: as §1
Spodoptera litura [3] = assay: Antifeedant activity against fourth-instar larval stage of Spodoptera litura reared on castor leaves assessed as decrease in food consumption at 50 to 150 ug/cm2 measured after 48 hr by no-choice leaf disk assay relative to untreated control; design: scale not given: the % may be the effect or the level left
Method in brief: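 Larvae reared on fresh castor leaves at 27 ± 1 °C, 65 ± 5% relative humidity, 14:10 light:dark; freshly molted fourth-instar larvae used. No-choice leaf disk test in Petri dish at 150, 100 and 50 µg/cm2. Leaf area consumed measured by planimeter at 6, 12, 24 and 48 h in treated and control disks. Percent protection corrected for control protection; mean with standard deviation.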

Spodoptera litura [4] = assay: Antifeedant activity against fourth-instar larval stage of Spodoptera litura reared on castor leaves assessed as decrease in food consumption at 50 ug/cm2 after 48 hr by no-choice leaf disk assay relative to untreated control; design: scale not given: the % may be the effect or the level left; method in brief: as §1

SMILES | Activity (Spodoptera litura [1]) | Activity (Spodoptera litura [2]) | Activity (Spodoptera litura [3]) [%] | Activity (Spodoptera litura [4]) [%]
CCCCCCCCCCCCCCCCCC(=O)O[C@H]1CC[C@]2(C)[C@H]3CC=C4[C@@H]5CC(C)(C)CC[C@]5(C(=O)O)CC[C@@]4(C)[C@]3(C)CC[C@H]2C1(C)C | Active | Active |  | 
C/C=C(\C)C(=O)O[C@H]1C[C@@H](OC(C)=O)[C@@]2(C(=O)OC)CO[C@H]3[C@@H](O)[C@@](C)([C@]45O[C@@]4(C)[C@H]4C[C@@H]5O[C@@H]5OC=C[C@@]54O)[C@H]4[C@]1(CO[C@]4(O)C(=O)OC)[C@@H]32 [AZADIRACTIN] | 40% | >50% | 81 | 
CCCCCCCCCCCCCCCC(=O)O[C@H]1CC[C@]2(C)[C@H]3CC=C4[C@@H]5CC(C)(C)CC[C@]5(C(=O)O)CC[C@@]4(C)[C@]3(C)CC[C@H]2C1(C)C [OLEAN-12-ENE-28-CARBOXY-3BETA-HEXADECANOATE] | 40% | >50% |  | 71
CC1(C)CC[C@]2(C(=O)O)CC[C@]3(C)C(=CC[C@@H]4[C@@]5(C)CC[C@H](O)C(C)(C)[C@@H]5CC[C@]43C)[C@@H]2C1 [OLEANOLIC_ACID] | 40% | Active |  | 
CCCCCCCCCCCCCCCC(=O)O[C@H]1CC[C@]2(C)[C@H]3CC=C4[C@@H]5[C@@H](C)[C@H](C)CC[C@]5(C(=O)O)CC[C@@]4(C)[C@]3(C)CC[C@H]2C1(C)C | 40% | >50% |  | >50
CCCCCCCCCCCCCCCCCC(=O)O[C@H]1CC[C@]2(C)[C@H]3CC=C4[C@@H]5[C@@H](C)[C@H](C)CC[C@]5(C(=O)O)CC[C@@]4(C)[C@]3(C)CC[C@H]2C1(C)C [URS-12-ENE-28-CARBOXY-3BETA-OCTADECANOATE] | 40% | >50% |  | 74
CCCCCCCCCCCCCC(=O)O[C@H]1CC[C@]2(C)[C@H]3CC=C4[C@@H]5[C@@H](C)[C@H](C)CC[C@]5(C(=O)O)CC[C@@]4(C)[C@]3(C)CC[C@H]2C1(C)C [URS-12-ENE-28-CARBOXY-3BETA-TETRADECANOATE] | 40% | >50% |  | >50
C[C@H]1[C@H](C)CC[C@]2(C(=O)O)CC[C@]3(C)C(=CC[C@@H]4[C@@]5(C)CC[C@H](O)C(C)(C)[C@@H]5CC[C@]43C)[C@H]12 [URSOLIC ACID] | 40% | >50% |  | 
CCCCCCCCCCCC(=O)O[C@H]1CC[C@]2(C)[C@H]3CC=C4[C@@H]5[C@@H](C)[C@H](C)CC[C@]5(C(=O)O)CC[C@@]4(C)[C@]3(C)CC[C@H]2C1(C)C [URS-12-ENE-28-CARBOXY-3BETA-DODECANOATE] | 40% | >50% |  | 
